Results reported in ChEMBL document CHEMBL3098013, “Novel pyrazole integrated 1,3,4-oxadiazoles: synthesis, characterization and antimicrobial evaluation” (2014).
≈ marks a conversion by molar mass, not a printed value.

How the values were obtained:
Type in all cases: functional
[1] = system: Aspergillus flavus; experiment: Antimicrobial activity against Aspergillus flavus MTCC 873 at 100 ug/ml after 48 hrs by disc diffusion method; details: MTCC 873, 48 h, read-out: DIZ
In short: (§1)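 Agar diffusion read-out is the diameter of the inhibition zone in mm. Each test was run in six replicates and reported as mean ± standard deviation, taken from at least three determinations.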

[2] = system: Fusarium oxysporum; experiment: Antimicrobial activity against Fusarium oxysporum MTCC 284 after 48 hrs by microdilution method; details: MTCC 284, 48 h
In short: (§2)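 The minimal inhibitory concentration was determined by dilution, alongside minimal bactericidal concentration for bacterial strains and minimal fungicidal concentration for fungal strains. Tests were run in six replicates, and the value is the mean of at least three determinations.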

[3] = system: Staphylococcus aureus; experiment: Antimicrobial activity against Staphylococcus aureus MTCC 96 after 24 hrs by microdilution method; details: MTCC 96, 24 h; in short: as §2
[4] = system: Escherichia coli; experiment: Antimicrobial activity against Escherichia coli MTCC 724 at 100 ug/ml after 24 hrs by disc diffusion method; details: MTCC 724, 24 h, read-out: DIZ; in short: as §1
[5] = system: Klebsiella pneumoniae; experiment: Antimicrobial activity against Klebsiella pneumoniae MTCC 3384 after 24 hrs by microdilution method; details: MTCC 3384, 24 h; in short: as §2
[6] = system: Fusarium verticillioides; experiment: Antimicrobial activity against Fusarium moniliforme MTCC 156 at 50 ug/ml after 48 hrs by disc diffusion method; details: MTCC 156, 48 h, read-out: DIZ; in short: as §1
[7] = system: Aspergillus flavus; experiment: Antimicrobial activity against Aspergillus flavus MTCC 873 after 48 hrs by microdilution method; details: MTCC 873, 48 h; in short: as §2
[8] = system: Escherichia coli; experiment: Antimicrobial activity against Escherichia coli MTCC 724 after 24 hrs by microdilution method; details: MTCC 724, 24 h; in short: as §2
[9] = system: Staphylococcus aureus; experiment: Antimicrobial activity against Staphylococcus aureus MTCC 96 at 50 ug/ml after 24 hrs by disc diffusion method; details: MTCC 96, 24 h, read-out: DIZ; in short: as §1
[10] = system: Aspergillus flavus; experiment: Antimicrobial activity against Aspergillus flavus MTCC 873 at 50 ug/ml after 48 hrs by disc diffusion method; details: MTCC 873, 48 h, read-out: DIZ; in short: as §1
[11] = system: Klebsiella pneumoniae; experiment: Antimicrobial activity against Klebsiella pneumoniae MTCC 3384 at 50 ug/ml after 24 hrs by disc diffusion method; details: MTCC 3384, 24 h, read-out: DIZ; in short: as §1
[12] = system: Staphylococcus aureus; experiment: Antimicrobial activity against Staphylococcus aureus MTCC 96 at 100 ug/ml after 24 hrs by disc diffusion method; details: MTCC 96, 24 h, read-out: DIZ; in short: as §1
[13] = system: Fusarium verticillioides; experiment: Antimicrobial activity against Fusarium moniliforme MTCC 156 after 48 hrs by microdilution method; details: MTCC 156, 48 h; in short: as §2
[14] = system: Bacillus cereus; experiment: Antimicrobial activity against Bacillus cereus MTCC 8372 at 50 ug/ml after 24 hrs by disc diffusion method; details: MTCC 8372, 24 h, read-out: DIZ; in short: as §1
[15] = system: Aspergillus niger; experiment: Antimicrobial activity against Aspergillus niger MTCC 281 at 100 ug/ml after 48 hrs by disc diffusion method; details: MTCC 281, 48 h, read-out: DIZ; in short: as §1
[16] = system: Bacillus cereus; experiment: Antimicrobial activity against Bacillus cereus MTCC 8372 at 100 ug/ml after 24 hrs by disc diffusion method; details: MTCC 8372, 24 h, read-out: DIZ; in short: as §1
[17] = system: Fusarium oxysporum; experiment: Antimicrobial activity against Fusarium oxysporum MTCC 284 at 50 ug/ml after 48 hrs by disc diffusion method; details: MTCC 284, 48 h, read-out: DIZ; in short: as §1
[18] = system: Aspergillus niger; experiment: Antimicrobial activity against Aspergillus niger MTCC 281 after 48 hrs by microdilution method; details: MTCC 281, 48 h; in short: as §2
[19] = system: Bacillus cereus; experiment: Antimicrobial activity against Bacillus cereus MTCC 8372 after 24 hrs by microdilution method; details: MTCC 8372, 24 h; in short: as §2
[20] = system: Escherichia coli; experiment: Antimicrobial activity against Escherichia coli MTCC 724 at 50 ug/ml after 24 hrs by disc diffusion method; details: MTCC 724, 24 h, read-out: DIZ; in short: as §1
[21] = system: Klebsiella pneumoniae; experiment: Antimicrobial activity against Klebsiella pneumoniae MTCC 3384 at 100 ug/ml after 24 hrs by disc diffusion method; details: MTCC 3384, 24 h, read-out: DIZ; in short: as §1
[22] = system: Fusarium verticillioides; experiment: Antimicrobial activity against Fusarium moniliforme MTCC 156 at 100 ug/ml after 48 hrs by disc diffusion method; details: MTCC 156, 48 h, read-out: DIZ; in short: as §1
[23] = system: Fusarium oxysporum; experiment: Antimicrobial activity against Fusarium oxysporum MTCC 284 at 100 ug/ml after 48 hrs by disc diffusion method; details: MTCC 284, 48 h, read-out: DIZ; in short: as §1
[24] = system: Aspergillus niger; experiment: Antimicrobial activity against Aspergillus niger MTCC 281 at 50 ug/ml after 48 hrs by disc diffusion method; details: MTCC 281, 48 h, read-out: DIZ; in short: as §1

MIC [2] [µg/mL] | MIC [3] [µg/mL] | MIC [5] [µg/mL] | MIC [7] [µg/mL] | MIC [8] [µg/mL] | MIC [13] [µg/mL] | Compound | zone of inhibition at 100 µg/mL [1] [mm] | MFC [2] [µg/mL] | MBC [3] [µg/mL] | zone of inhibition at 100 µg/mL [4] [mm] | MBC [5] [µg/mL] | zone of inhibition at 50 µg/mL [6] [mm] | MFC [7] [µg/mL] | MBC [8] [µg/mL] | zone of inhibition at 50 µg/mL [9] [mm] | zone of inhibition at 50 µg/mL [10] [mm] | zone of inhibition at 50 µg/mL [11] [mm] | zone of inhibition at 100 µg/mL [12] [mm] | MFC [13] [µg/mL] | zone of inhibition at 50 µg/mL [14] [mm] | further results
40 (≈ 85.4 µM) | 40 (≈ 85.4 µM) | 20 (≈ 42.7 µM) | 45 (≈ 96 µM) | 20 (≈ 42.7 µM) | 55 (≈ 117 µM) | COc1cc(-c2nnc(-c3c(-c4ccccc4)nn(-c4ccccc4)c3C)o2)cc(OC)c1OC | 13 | 275 (≈ 587 µM) | 250 (≈ 534 µM) | 32 | 160 (≈ 342 µM) | 7 | 275 (≈ 587 µM) | 150 (≈ 320 µM) | 5 | 4 | 10 | 12 | 300 (≈ 640 µM) | 4 | zone of inhibition at 100 µg/mL [15]: 12 mm; zone of inhibition at 100 µg/mL [16]: 13 mm; zone of inhibition at 50 µg/mL [17]: 8 mm; MFC [18]: 275 µg/mL (≈ 587 µM); MIC [18]: 40 µg/mL (≈ 85.4 µM); MBC [19]: 230 µg/mL (≈ 491 µM); MIC [19]: 35 µg/mL (≈ 74.7 µM); zone of inhibition at 50 µg/mL [20]: 20 mm; zone of inhibition at 100 µg/mL [21]: 20 mm; zone of inhibition at 100 µg/mL [22]: 10 mm; zone of inhibition at 100 µg/mL [23]: 10 mm; zone of inhibition at 50 µg/mL [24]: 5 mm
25 (≈ 57 µM) | 40 (≈ 91.2 µM) | 35 (≈ 79.8 µM) | 45 (≈ 103 µM) | 35 (≈ 79.8 µM) | 55 (≈ 125 µM) | COc1ccc(-c2nn(-c3ccccc3)c(C)c2-c2nnc(-c3ccccc3)o2)cc1OC | 8 | 220 (≈ 502 µM) | 235 (≈ 536 µM) | 20 | 250 (≈ 570 µM) | 6 | 275 (≈ 627 µM) | 220 (≈ 502 µM) | 6 | 5 | 6 | 13 | 290 (≈ 661 µM) | 8 | zone of inhibition at 100 µg/mL [15]: 11 mm; zone of inhibition at 100 µg/mL [16]: 16 mm; zone of inhibition at 50 µg/mL [17]: 15 mm; MFC [18]: 275 µg/mL (≈ 627 µM); MIC [18]: 40 µg/mL (≈ 91.2 µM); MBC [19]: 230 µg/mL (≈ 525 µM); MIC [19]: 35 µg/mL (≈ 79.8 µM); zone of inhibition at 50 µg/mL [20]: 14 mm; zone of inhibition at 100 µg/mL [21]: 9 mm; zone of inhibition at 100 µg/mL [22]: 8 mm; zone of inhibition at 100 µg/mL [23]: 24 mm; zone of inhibition at 50 µg/mL [24]: 3 mm
50 (≈ 132 µM) | 35 (≈ 92.5 µM) | 30 (≈ 79.3 µM) | 40 (≈ 106 µM) | 40 (≈ 106 µM) | 55 (≈ 145 µM) | Cc1c(-c2nnc(-c3ccccc3)o2)c(-c2ccccc2)nn1-c1ccccc1 | 8 | 275 (≈ 727 µM) | 240 (≈ 634 µM) | 6 | 220 (≈ 581 µM) | 4 | 280 (≈ 740 µM) | 260 (≈ 687 µM) | 6 | 4 | 6 | 7 | 290 (≈ 766 µM) | 5 | zone of inhibition at 100 µg/mL [15]: 8 mm; zone of inhibition at 100 µg/mL [16]: 9 mm; zone of inhibition at 50 µg/mL [17]: 3 mm; MFC [18]: 270 µg/mL (≈ 713 µM); MIC [18]: 45 µg/mL (≈ 119 µM); MBC [19]: 230 µg/mL (≈ 608 µM); MIC [19]: 35 µg/mL (≈ 92.5 µM); zone of inhibition at 50 µg/mL [20]: 5 mm; zone of inhibition at 100 µg/mL [21]: 14 mm; zone of inhibition at 100 µg/mL [22]: 6 mm; zone of inhibition at 100 µg/mL [23]: 8 mm; zone of inhibition at 50 µg/mL [24]: 5 mm
25 (≈ 44.8 µM) | 20 (≈ 35.8 µM) | 20 (≈ 35.8 µM) | 30 (≈ 53.7 µM) | 20 (≈ 35.8 µM) | 25 (≈ 44.8 µM) | COc1cc(-c2nnc(-c3c(-c4cc(OC)c(OC)c(OC)c4)nn(-c4ccccc4)c3C)o2)cc(OC)c1OC | 23 | 220 (≈ 394 µM) | 150 (≈ 269 µM) | 36 | 155 (≈ 277 µM) | 12 | 215 (≈ 385 µM) | 150 (≈ 269 µM) | 10 | 18 | 11 | 24 | 225 (≈ 403 µM) | 12 | zone of inhibition at 100 µg/mL [15]: 25 mm; zone of inhibition at 100 µg/mL [16]: 23 mm; zone of inhibition at 50 µg/mL [17]: 14 mm; MFC [18]: 225 µg/mL (≈ 403 µM); MIC [18]: 25 µg/mL (≈ 44.8 µM); MBC [19]: 160 µg/mL (≈ 286 µM); MIC [19]: 20 µg/mL (≈ 35.8 µM); zone of inhibition at 50 µg/mL [20]: 21 mm; zone of inhibition at 100 µg/mL [21]: 21 mm; zone of inhibition at 100 µg/mL [22]: 22 mm; zone of inhibition at 100 µg/mL [23]: 21 mm; zone of inhibition at 50 µg/mL [24]: 11 mm
